Screens (PubChem BioAssay)
Tn6 DDE FP: disrupts Tn6 cyclic peptide binding to fibrin D-Dimer-E complex. P02675. Fibrin DD(E) TRITC-Tn6 fluorescence polarization displacement. inhibition, % at 8.3 µM. 0.21% of 370,000 active. AID 720509;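 active means inhibition above a per-campaign cutoff: mean of compounds within control limits plus 3 SD, cut at about 15% in these data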
ABHD4 inh: inhibitors of mouse ABHD4; 0.54% of 370,000 active; inhibition, % at 8.92 µM; Q8VD66; purified mABHD4, FP-Rh probe fluorescence polarization; AID 720543;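 active means inhibition exceeding the mean over every tested compound plus 3 SD, cut at about 30% in these data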
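Material: mouse ABHD4 enzyme, wild type; Benchmarks: S159A mutant high control, sample median low control; Buffer or medium: HEPES pH 7.0, NaCl, Pluronic buffer; Signal: fluorescence polarization; Read-out: percent inhibition of probe binding, normalized to plate controls; Timing: pre-incubation 45 min, probe exposure 60 min, at 25 °C; Dosing: 8.92 µM, single dose.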
TCR CD3 inh: blocks the human TCR-CD3 interaction; 0.37% of 360,000 active; AID 651800; TAMRA-labeled TCR probe fluorescence, biochemical; inhibition, % at 9.4 µM; in the data active means inhibition above about 19%;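 further: recombinant mutant TCR 2C K166C tagged with TAMRA read by polarization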
HTRA1 inhibitor: blocks human HTRA1 serine peptidase | recombinant HTRA1, FP-rhodamine activity-based probe, fluorescence polarization | inhibition, % at 5.96 µM | 0.5% of 340,000 active; in the data active means inhibition above about 36%
SIAE primary: inhibitors of human sialic acid acetylesterase SIAE. Q9HAT2. inhibition, % at 9.66 µM. AID 1053197. 0.69% of 370,000 active. SIAE FP-Rh probe binding, fluorescence polarization;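 active means inhibition above a cutoff: mean of compounds within the control limits plus 3 SD of those, cut at about 17% in these data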
Target sequence (Q9HAT2 whole entry, looked up): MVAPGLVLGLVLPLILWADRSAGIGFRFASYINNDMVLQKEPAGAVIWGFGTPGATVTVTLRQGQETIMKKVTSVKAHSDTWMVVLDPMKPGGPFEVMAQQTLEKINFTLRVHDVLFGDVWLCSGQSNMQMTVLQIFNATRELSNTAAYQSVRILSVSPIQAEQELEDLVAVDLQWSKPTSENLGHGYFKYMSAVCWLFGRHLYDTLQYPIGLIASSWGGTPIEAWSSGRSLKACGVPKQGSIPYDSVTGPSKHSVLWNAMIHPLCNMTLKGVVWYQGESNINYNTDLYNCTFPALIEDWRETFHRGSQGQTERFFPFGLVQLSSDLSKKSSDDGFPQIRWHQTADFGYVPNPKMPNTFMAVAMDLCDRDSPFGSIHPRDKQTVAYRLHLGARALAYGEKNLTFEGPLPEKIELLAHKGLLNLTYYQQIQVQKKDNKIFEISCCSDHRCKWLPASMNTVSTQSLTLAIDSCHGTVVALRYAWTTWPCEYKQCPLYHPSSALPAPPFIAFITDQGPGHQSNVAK
DDE Tn7 FP inh: inhibitors of Tn7 peptide binding to human fibrin DD(E) | 0.13% of 370,000 active | P02675 | FP displacement of FITC-Tn7 peptide from fibrin DD(E); 0% = median of compound wells per plate | AID 720508 | inhibition, % at 8.3 µM;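 active means inhibition above the mean of compounds falling within the control limits plus 3 SD of them, cut at about 14% in these data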
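System: human fibrin DD(E); quantity: Fibrin-DD(E) at 2 µM final; also added: fluorescent Tn7 probe at 0.1 µM; compound dosing: single nominal test concentration of 8.3 µM per compound; schedule: 10 min preincubation, 3 h with tracer, room temperature; detection: fluorescence polarization of the labelled Tn7 tracer; repeats: one replicate per compound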
Hits are given with their value; - = inactive; . = not tested or not shown. Hits are enriched below; roughly 1.8% of the tested compounds scored in any of these assays.

SMILES | Tn6 DDE FP | ABHD4 inh | TCR CD3 inh | HTRA1 inhibitor | SIAE primary | DDE Tn7 FP inh
COc1ccc(NC(=O)Nc2ccc3c(c2)C(=O)N([C@H](C)CO)C[C@H](C)[C@@H](CN(C)Cc2ccc(Cl)c(Cl)c2)OCCCC[C@@H](C)O3)cc1 | - | - | - | - | 21.2 | -
Nc1ccn([C@@H]2O[C@H](CO)[C@@H](O)[C@@H]2O)c(=O)n1 | 16.1 | - | - | - | - | 15.2
Cc1c(N2C(=O)/C(=C/c3ccc(N(C)C)cc3)N(C)C2=S)c(=O)n(-c2ccccc2)n1C | - | - | - | - | - | -
C[C@H](CO)N1C[C@H](C)[C@@H](CN(C)C(=O)Nc2ccc(C(F)(F)F)cc2)Oc2c(NC(=O)Nc3ccc(C(F)(F)F)cc3)cccc2C1=O | - | - | 19.8 | - | - | -
Cc1cc(C)cc(Nc2nc(-c3ccc(S(=O)(=O)N4CCCC4)cc3)cs2)c1 | - | - | - | - | 22.0 | -
COc1ccc(C(C#N)=C2C=C(Cl)C(=NO)C=C2Cl)cc1 | - | - | - | - | - | -
Cc1nnc(NS(=O)(=O)c2ccc(N)cc2)s1 | - | - | - | - | - | -
COc1ccc(NC(=O)N(C)C[C@H]2Oc3ccc(NC(=O)Nc4c(C)noc4C)cc3C(=O)N([C@H](C)CO)C[C@H]2C)cc1 | - | - | - | - | 17.1 | -
N#C/C(=C(/O)CCl)c1nc2c(s1)CCc1ccccc1-2 | - | 32.0 | - | - | - | -
COc1ccc(S(=O)(=O)N(CC(=O)NCC2CCCO2)Cc2ccccc2)cc1 (stereo not drawn) | - | - | - | - | - | -
O=C(CCC(=O)N1CCN(S(=O)(=O)c2ccccc2)CC1)c1ccc(Br)cc1 | - | - | - | - | - | -
O=S(=O)(O)c1cc(O)c2ccc(Nc3ccccc3)cc2c1 | - | 63.2 | 34.8 | - | - | -
CCN(C(=O)COC(=O)CCC(=O)c1ccccc1)c1c(N)n(Cc2ccccc2)c(=O)[nH]c1=O | - | - | - | - | 25.8 | -
Brc1ccc(-c2nn3c(-c4ccccc4)nnc3s2)cc1 | - | - | . | . | - | -
Cc1ccc(S(=O)(=O)N/N=C/c2ccccc2O)cc1[N+](=O)[O-] | - | - | - | - | - | -
O=C(/C=C/c1cccc(Cl)c1)c1ccc([N+](=O)[O-])o1 | - | - | - | 42.9 | - | -
CC(=O)CC[C@@H]1CC[C@]2(CCCN(C(=O)c3ccc4ccccc4n3)C2)O1 | - | - | . | . | - | -
CC[n+]1ccc(C)c2cc(S(=O)C(F)(F)F)ccc21 (stereo not drawn) | . | . | . | 41.6 | . | .
Cc1ccc(Nc2cc(C)nn2-c2nc(C)cc(=O)[nH]2)cc1 | . | . | . | 49.6 | . | .
CCOC(=O)[C@@]12CCC3=C1N(CCC3)C(=O)[C@H](CC(=O)NCCc1ccccc1OC)C2 | - | - | . | . | - | -
O=c1oc2ccc(Cl)cc2nc1/C=C(\O)c1cccs1 | - | 32.0 | - | - | - | -
O=[N+]([O-])c1ccccc1/C=C/C=N/Nc1ccc(S(=O)(=O)Nc2ccc(Cl)cc2)cc1[N+](=O)[O-] | - | - | - | - | 42.8 | -
CCOc1ccc(OCCC(=O)OCC(=O)Nc2ccc3c(c2)OCCO3)cc1 | - | - | - | - | - | -
COc1ccc(-n2c(CN3CCN(c4ccccc4OC)CC3)nc3ccc([N+](=O)[O-])cc3c2=O)c(OC)c1 | - | - | - | - | - | -
COCCn1c(=S)[nH]c2cc(C(=O)NC3CCCC(C)C3C)ccc2c1=O (stereo not drawn) | - | - | - | - | - | -
SMILES | Tn6 DDE FP | ABHD4 inh | TCR CD3 inh | HTRA1 inhibitor | SIAE primary | DDE Tn7 FP inh
CCN1CC=C2C(C#N)=C(N)C(C#N)(C#N)C(CCc3ccccc3)C2C1 (stereo not drawn) | - | 34.1 | - | - | - | -
CC(=O)Oc1ccc2c(c1)Oc1cc(OC(C)=O)ccc1C21OC(=O)c2ccccc21 | . | . | . | 123.9 | . | .
CN(CC(=O)Nc1ccccc1Br)CC(=O)Nc1ccccc1C(F)(F)F | - | - | - | - | - | -
Cc1cccc(NC(=O)CSc2nnc(CNC(=O)c3ccco3)n2C)c1 | - | - | - | - | - | -
C/C(=N\Nc1ccc(S(=O)(=O)Nc2ccc(Cl)cc2)cc1[N+](=O)[O-])c1ccc(N2CCOCC2)cc1 | - | - | - | - | 24.3 | -
CCN1C[C@@H]2[C@@H]3C(=O)N(Cc4ccccc4)C(=O)[C@@H]3[C@](C)(C1=O)N2C(=O)c1ccc(C(F)(F)F)cc1 | - | - | - | - | - | -
